Compound activity from PubChem.
HUVEC prolif 384 = blocks proliferation of human endothelial cells; AID 648; viability, % at 10 µM (by protocol); 86,000 tested, 1.1% active; HUVEC proliferation, CellTiter-Glo luminescence, 72 h; hits give low values;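 active = viability at or below 30%; inactive = viability above 30%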;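 note: 100% = median luminescence of DMSO-only cell control wells on each plate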
PTEN del growth = PTEN-deleted cell growth suppression; HCT116 PTEN-null viability, CellTiter-Glo, 60 h; hits give low values; viability, % at 10 µM; 140,000 tested, 1.2% active; AID 827;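 active = viability at or below a set limit, 4 SD under the median of all tested compounds, cut at about 3.7% in these data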;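 note: PTEN knockout HCT116 line with beta catenin targeted HCT116 as companion control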
Lung fibro prol = blocks proliferation of human lung fibroblasts; LL 47 human lung fibroblast viability, ATP luminescence; hits give low values; viability, % at 10 µM; 85,000 tested, 1.1% active; AID 719;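 active = viability at or below 50% in the single dose screen; inactive = viability above 50%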;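 note: compound exposure lasted 72 h before the ATP readout; 100% = median luminescence of untreated cell-only wells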
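Material: human lung fibroblast line LL 47, low passage; Evaluation: viability percentage against median untreated-cell control; Buffer or medium: 15% FBS in IMEM; Incubation: 72 h compound exposure at 37 °C after overnight plating; Dosing: 0.1% DMSO in all compound wells; Measured by: CellTiter-Glo luminescence.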
H69AR inhibit = growth inhibitors of human H69AR lung tumor cells; 85,000 tested, 6% active; viability, % at 10 µM; H69AR lung tumor viability, ATP luminescence, 72 h; hits give low values; AID 598;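 active = viability at or below 40%; inactive = viability above 40%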;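 note: multidrug resistant small cell line overexpressing MRP-1 efflux transporter; 100% = mean luminescence of untreated control wells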
HCT116 bCat-KO = beta-catenin-lacking colon tumor cell growth suppression; 140,000 tested, 1.5% active; viability, % at 10 µM; HCT116 beta-catenin knockout viability, CellTiter-Glo, 60 h; hits give low values; AID 818;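 active = viability at or under a set limit, the compound median less 4 SD, cut at about 6% in these data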;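 note: 0% = Hyamine 1622 control at 20 µM and 100% = untreated cell control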
Numbers without * were called inactive; · = no result given. This excerpt belongs to a sample that is enriched for hits.

SMILES | HUVEC prolif 384 | PTEN del growth | Lung fibro prol | H69AR inhibit | HCT116 bCat-KO
O=c1c(C(c2nnnn2C2CCCCC2)N2CCCCC2)coc2ccc(Cl)cc12 (stereo unspecified) | 64 | 81 | 94 | 18* | 89
CCOC(=O)c1c(NC(=O)CN2CCCCC2)sc2c1CCC(C=O)=C2Cl | · | 33 | · | · | 62
Cc1ccc(S(=O)(=O)N(C)CC(=O)OCC(=O)c2c(N)n(C)c(=O)n(C)c2=O)cc1 | · | 97 | · | · | 90
Cc1ccccc1NC(=O)CSc1nc2n(n1)CCCCC2 | · | 103 | · | · | 101
CCCCN1C(=O)C(O)(CC(=O)c2ccccc2OC)c2ccccc21 (stereo unspecified) | 100 | 100 | 100 | 92 | 87
Cc1ccccc1N1CCN(C2=NC(=O)/C(=C/c3cn[nH]c3-c3ccccc3)S2)CC1 | · | 82 | · | · | 73
CC(O/N=C\c1ccccc1O)C(=O)Nc1ccccc1C(=O)N1CCOCC1 (stereo unspecified) | · | 86 | · | · | 88
CCOC(=O)c1c(C)[nH]c(C(=O)COC(=O)[C@H](C)NC(=O)c2ccccc2Cl)c1C | · | 100 | · | · | 91
O=C(COC(=O)c1cc([N+](=O)[O-])ccc1NCc1ccccc1)NC1CCCc2ccccc21 (stereo unspecified) | 72 | 70 | 56 | 38* | 72
Cc1oc2nc(SCC(=O)N3CCCCC3)nc(N)c2c1C | · | 104 | · | · | 99
Cc1cccc(N2CCN(C3=NC(=O)C(Cc4ccccc4)S3)CC2)c1 (stereo unspecified) | · | 79 | · | · | 88
Cc1[nH]c2ccccc2c1/C=N/Nc1nc(Nc2ccc(F)cc2)nc(N2CCOCC2)n1 | · | 3.6* | · | · | 5.8*
COc1cccc(/C=N/n2c(SC)nnc2-c2ccccc2)c1O | 51 | 31 | 89 | 23* | 39
C=CCn1c(O)c(N=NC(=S)Nc2cccc(C)c2)c2ccccc21 | 48 | 14 | 52 | 22* | 13
CCOC(=O)c1c(NC(=O)c2cc3n(n2)C(C(F)(F)F)CC(c2cccs2)N3)sc(C)c1C (stereo unspecified) | · | 1.0* | · | · | 1.5*
N/C(Cc1ccc([N+](=O)[O-])cc1)=N\OC(=O)c1ccc(Br)cc1 | · | 87 | · | · | 97
C=CCN(CC=C)S(=O)(=O)c1ccc2nc(NC(=O)C(C)C)sc2c1 | 26* | 101 | 51 | 14* | 105
COc1cccc(N2CC(=O)N(NC(=O)CSc3nc(C)cc(C)c3C#N)CC2=O)c1 | · | 101 | · | · | 106
Cc1onc(-c2ccccc2)c1C(=O)NNC(=S)NC(=O)/C=C/c1cccs1 | · | 27 | · | · | 32
CCCNc1nc(Nc2ccc(C)cc2)nc(N2CCCC2)n1 | 30 | 61 | 66 | 35* | 57
CC(C)Cn1cnc2c(c(-c3ccccc3)c(-c3ccccc3)n2Cc2ccco2)c1=N | 2.5* | 3.0* | 3.1* | 1.1* | 2.8*
COc1ccc2c3c(c(=O)oc2c1OCC(=O)O)CCCC3 | · | 109 | · | · | 95
CCOC(=O)N1CCN(C(=O)c2cn(C)c(=O)c3c2c2ccccc2n3C)CC1 | 94 | 66 | 96 | 40* | 84
Cc1ccc(-c2ccccc2NC(=O)CCl)o1 | 84 | 44 | 99 | 0.1* | 23
COc1ccc(-c2c(NC(=O)c3ccco3)n(C)c3ccccc3c2=O)cc1 | 89 | 99 | 95 | 91 | 93
SMILES | HUVEC prolif 384 | PTEN del growth | Lung fibro prol | H69AR inhibit | HCT116 bCat-KO
CNC(=O)COC(=O)c1cc(NC(=O)c2ccco2)c(OC)c(OC)c1 | · | 99 | · | · | 86
N#Cc1c(N)nc(SCC(=O)NC2CCCCC2)c(C#N)c1-c1ccc(Cl)cc1 | 66 | 41 | 66 | 36* | 27
CN1CCc2c(sc3ncn4nc(-c5ccccc5O)nc4c23)C1 | 78 | 0.7* | 53 | 44 | 0.8*
CCC(C)NC(=O)c1c(N)n(/N=C/c2ccccn2)c2nc3ccccc3nc12 (stereo unspecified) | 12* | 12 | 99 | 11* | 22
COc1cc(C)c(Cl)cc1S(=O)(=O)n1cnc2ccccc21 | 87 | 103 | 93 | 40* | 96
CCOc1cc2[nH]c(=O)n(CCCCCC(=O)NCc3ccc4c(c3)OCO4)c(=O)c2cc1OCC | 31 | · | 34* | 18* | ·
Cc1ccc2sc(NC(=O)CN3C(=O)CCC3=O)nc2c1C | 104 | 108 | 99 | 98 | 105
Clc1ccc2nc(C3CCN(Cc4nnnn4C4CCCCC4)CC3)[nH]c2c1 | 68 | 30 | 64 | 15* | 27
O=C(NCCc1cccc(Cl)c1)c1ccc(Cl)c([N+](=O)[O-])c1 | · | 67 | · | · | 85
CCOC(=O)CN1C(=O)C(O)(CC(=O)c2ccco2)c2ccccc21 (stereo unspecified) | 108 | 72 | 100 | 26* | 79
CC(C)N(C(=O)CSc1nn2c(=O)c(C(C)(C)C)nnc2s1)c1ccccc1 | 66 | 68 | · | 14* | 73
